Measured values of several laboratories.
Lines come from different studies, so protocols differ.
ST14: Suppressor of tumorigenicity 14 protein (ST14, Homo sapiens, UniProt Q9Y5Y6)
CDK2 with cyclin A2: Cyclin-dependent kinase 2, with cyclin A2 (CDK2, Homo sapiens, UniProt P24941)

The remaining activity of CNc1ncc2c(/C=C/C(=O)N3CCC(OC)CC3)nn(Cc3cccc(C(F)(F)F)c3)c2n1 is reported as 95% (Tyrosine-protein kinase ZAP-70 (ZAP70, Homo sapiens, UniProt P43403); enzyme activity; inhibitor; radiometric; 1 µM).
The remaining activity of N=C(N)NCCC[C@H](NC(=O)[C@@H]1CCCN1C(=O)[C@H](Cc1cscn1)NC(=O)CCc1ccccc1)C(=O)c1nc2ccccc2s1 is reported as 61% (ST14; enzyme activity; inhibitor; 0.1 µM).
For CC(=O)Nc1c(N)nc(SCC(=O)NN)[nH]c1=O, the inhibition was 8.32% (CDK2 with cyclin A2; enzyme activity; inhibitor; 1 nM).
COc1cc(-c2cncc3c2CN(C)Cc2cc(N4CCNCC4)ccc2-3)cc(OC)c1OC has a remaining activity of 103% (Dual specificity protein kinase CLK3 (CLK3, Homo sapiens, UniProt P49761); enzyme activity; inhibitor; 1 µM).
C=CC(=O)N1CCC(COCC(=O)N2CCN(c3nc(-c4cnc(N)nc4C(F)F)nc(N4CCOC[C@@H]4C)n3)CC2)CC1 gave a remaining binding of 100% (Angiopoietin-1 receptor (TEK, Homo sapiens, UniProt Q02763); binding; competition with immobilised ligand; 1 µM).
N=C(N)NCCC[C@H](NC(=O)[C@@H](NC(=O)[C@H](Cc1cscn1)NC(=O)CCc1ccccc1)C(c1ccccc1)c1ccccc1)C(=O)c1nc2ccccc2s1 has a remaining activity of 76% (ST14; enzyme activity; inhibitor; 0.1 µM).
The inhibition of CNC(=O)c1cc(Oc2ccc(NC(=O)Nc3ccc(Cl)c(C(F)(F)F)c3)cc2)ccn1 is reported as 27.6% (CDK2 with cyclin A2; enzyme activity; inhibitor; 5 nM).
CCC[C@H](NC(=O)[C@H](Cc1cscn1)NC(=O)CCc1ccccc1)C(=O)N[C@@H](CCCNC(=N)N)C(=O)c1nc2ccccc2s1 has a remaining activity of 45% (ST14; enzyme activity; inhibitor; 0.1 µM).
Cc1cc([C@@H](C)Nc2ccccc2C(=O)O)c2nc(N3CCC(F)(F)CC3)c(C#N)c(=O)n2c1 has a remaining binding of 100% (Serine/threonine-protein kinase pim-1 (PIM1, Homo sapiens, UniProt P11309); binding; competition with immobilised ligand; 10 µM).
For CC(=O)Nc1c(N)nc(SCC(=O)N/N=C/c2ccc([N+](=O)[O-])cc2)[nH]c1=O, the inhibition was 15% (CDK2 with cyclin A2; enzyme activity; inhibitor; 10 nM).
